Laboratory results taken from ChEMBL document CHEMBL1138293, “Novel peptide inhibitors of human secretory phospholipase A2 with antiinflammatory activity: solution structure and molecular modeling” (J Med Chem, 2007).
Calls of active or inactive are those of the source. The calls are words filed in the database; no cut-off is given here.

Experiments:
Homo sapiens [1] = organism: Homo sapiens; experiment: Inhibition of human recombinant synovial PLA2 by at 5 uM
In short: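 Single peptide concentration of 5 µM against purified human synovial type IIA sPLA2 (0.85 pmol), with [3H]arachidonate-labeled E. coli membranes as substrate in 100 mM Tris-HCl, 25 mM CaCl2, pH 7.5. Released label was counted by liquid scintillation, in triplicate. Results are % inhibition relative to enzyme preincubated with buffer alone; groups were compared by one-way ANOVA with Dunnett's test.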

[2] = Inhibition of human recombinant synovial PLA2
In short: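 Purified human synovial type IIA sPLA2 (0.85 pmol) was preincubated with peptide (1-250 range) and then reacted with [3H]arachidonate-labeled E. coli membranes in 100 mM Tris-HCl, 25 mM CaCl2, pH 7.5. Released [3H]arachidonate was counted by liquid scintillation, in triplicate. IC50 (mean ± SD) was obtained from sigmoid curves by nonlinear regression of % inhibition versus buffer-only control.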

Homo sapiens [3] = organism: Homo sapiens; experiment: Inhibition of IL-1-beta-induced MMP2 levels in human RASFs after 1 hr by ELISA; assay type: functional
In short: (§1)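 Primary synovial fibroblasts from three RA knee-replacement patients, passages 3-8, grown to confluence and serum-starved 16 h. Cells were preincubated 1 h at 37 °C with 5 µM peptide or vehicle (0.1% DMSO final), then given hrIL-1β 10 ng/mL for 24 h. Supernatants were stored at -20 °C, and type IIA sPLA2 or MMP-1/-2/-9 was measured by ELISA in triplicate.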

[4] = Toxicity against human RASF at 1 to 10 uM after 24 hrs
In short: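 Primary RA synovial fibroblasts (passages 3-8) were exposed to peptide at 1, 5 and 10 µM for 24 h. Viability was read by the XTT cell proliferation assay.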

Homo sapiens [5] = organism: Homo sapiens; experiment: Inhibition of IL-1-beta-induced MMP9 levels in human RASFs after 1 hr by ELISA; assay type: functional; in short: as §1
Homo sapiens [6] = organism: Homo sapiens; experiment: Effect on IL-1-beta-stimulated TIMP2 production in human RASFs; assay type: functional
Homo sapiens [7] = organism: Homo sapiens; experiment: Inhibition of IL-1-beta-induced sPLA2 production in human RASFs at 5 uM by ELISA; assay type: functional; in short: as §1
Homo sapiens [8] = organism: Homo sapiens; experiment: Inhibition of IL-1-beta-induced MMP1 levels in human RASFs after 1 hr by ELISA; assay type: functional; in short: as §1
Homo sapiens [9] = organism: Homo sapiens; experiment: Inhibition of IL-1-beta-induced sPLA2 production in human RASFs by ELISA; assay type: functional
In short: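 RA synovial fibroblasts (passages 3-8, serum-starved 16 h) were preincubated 1 h at 37 °C with peptide (1, 2.5, 5 or 10 µM) or vehicle (0.1% DMSO final), then cultured a further 24 h with or without IL-1β 10 ng/mL. Supernatant sPLA2-IIA was measured by EIA in triplicate; mean ± SD from a representative of three RASF lines.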

Oryctolagus cuniculus [10] = organism: Oryctolagus cuniculus; experiment: Inhibition of IL-1-beta-induced MMP1 gene expression in rabbit HIG82 cells by QRT-PCR; assay type: functional, cell-based
In short: (§2)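 Rabbit HIG-82 fibroblast-like synoviocytes were grown in Ham's F-12/10% FBS to 80% confluence. They were serum-starved 2 h with or without 5 µM peptide; controls got medium or vehicle (0.1% DMSO). Cells were then stimulated 24 h with rhIL-1β 5 ng/mL, washed in cold PBS, RNA extracted, and transcripts measured by qRT-PCR.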

Homo sapiens [11] = organism: Homo sapiens; experiment: Inhibition of IL-1-beta-induced MMP2 gene expression in human RASFs by QRT-PCR; assay type: functional
In short: (§3)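 Primary synovial fibroblasts from three RA patients (passages 3-8), grown to confluence in DMEM/10% FBS and serum-starved 16 h. Preincubated 1 h with 5 µM peptide or vehicle (0.1% DMSO final), then stimulated 24 h with hrIL-1β 10 ng/mL. Cells from 3 flasks pooled per group, total RNA isolated and DNase-treated, then transcripts quantified by qRT-PCR. Unstimulated cells served as controls.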

Oryctolagus cuniculus [12] = organism: Oryctolagus cuniculus; experiment: Inhibition of IL-1-beta-induced sPLA2 gene expression in rabbit HIG82 cells by QRT-PCR; assay type: functional, cell-based; in short: as §2
Oryctolagus cuniculus [13] = organism: Oryctolagus cuniculus; experiment: Inhibition of IL-1-beta-induced TIMPs gene expression in rabbit HIG82 cells by QRT-PCR; assay type: functional, cell-based; in short: as §2
Homo sapiens [14] = organism: Homo sapiens; experiment: Inhibition of IL-1-beta-induced MMP9 gene expression in human RASFs by QRT-PCR; assay type: functional; in short: as §3
Homo sapiens [15] = organism: Homo sapiens; experiment: Inhibition of IL-1-beta-induced MMP1 gene expression in human RASFs by QRT-PCR; assay type: functional; in short: as §3
Homo sapiens [16] = organism: Homo sapiens; experiment: Inhibition of IL-1-beta-induced TIMPs gene expression in human RASFs by QRT-PCR; assay type: functional; in short: as §3
Homo sapiens [17] = organism: Homo sapiens; experiment: Inhibition of IL-1-beta-induced sPLA2 gene expression in human RASFs by QRT-PCR; assay type: functional; in short: as §3
Oryctolagus cuniculus [18] = organism: Oryctolagus cuniculus; experiment: Inhibition of IL-1-beta-induced MMP9 gene expression in rabbit HIG82 cells by QRT-PCR; assay type: functional, cell-based; in short: as §2
Oryctolagus cuniculus [19] = organism: Oryctolagus cuniculus; experiment: Inhibition of IL-1-beta-induced MMP2 gene expression in rabbit HIG82 cells by QRT-PCR; assay type: functional, cell-based; in short: as §2

Compound | inhibition (Homo sapiens [1]) | IC50 [2] | further results
CC[C@H](C)[C@@H](NC(=O)[C@@H](N)CC(=O)O)C(=O)N[C@@H](Cc1cnc[nH]1)C(=O)N[C@H](C(=O)N[C@@H](Cc1c[nH]c2ccccc12)C(=O)N[C@@H](CC(=O)O)C(=O)NCC(=O)N[C@H](C(=O)O)C(C)C)C(C)C | 45.9% | 5.75 µM | –
CC[C@H](C)[C@@H](NC(=O)[C@H](CC(=O)O)NC(=O)[C@@H](NC(=O)[C@@H](N)CCCNC(=N)N)C(C)C)C(=O)N[C@@H](Cc1cnc[nH]1)C(=O)N[C@H](C(=O)N[C@@H](Cc1c[nH]c2ccccc12)C(=O)N[C@@H](CC(=O)O)C(=O)NCC(=O)N[C@H](C(=O)O)C(C)C)C(C)C | 59.5% | 3.67 µM | –
CC[C@H](C)[C@@H](NC(=O)[C@H](CC(=O)O)NC(=O)[C@@H](N)C(C)C)C(=O)N[C@@H](Cc1cnc[nH]1)C(=O)N[C@H](C(=O)N[C@@H](Cc1c[nH]c2ccccc12)C(=O)N[C@@H](CC(=O)O)C(=O)NCC(=O)N[C@H](C(=O)O)C(C)C)C(C)C | 56.4% | 3.8 µM | –
CC[C@H](C)[C@@H](NC(=O)[C@H](CC(=O)O)NC(=O)[C@@H](NC(=O)[C@H](CCCNC(=N)N)NC(=O)CN)C(C)C)C(=O)N[C@@H](Cc1cnc[nH]1)C(=O)N[C@H](C(=O)N[C@@H](Cc1c[nH]c2ccccc12)C(=O)N[C@@H](CC(=O)O)C(=O)NCC(=O)N[C@H](C(=O)O)C(C)C)C(C)C | 14.2% | – | –
CCc1c(C(=O)C(N)=O)c2c(OCC(=O)O)cccc2n1Cc1ccccc1 [VARESPLADIB] | – | – | Activity (Homo sapiens [3]): Active; Activity [4]: Non-toxic; Activity (Homo sapiens [5]): Active; Activity (Homo sapiens [6]): inactive; Activity (Homo sapiens [7]): Active; Activity (Homo sapiens [8]): Active
H-IHVWDGV-OH | 35.4% | 6.21 µM | –
H-LGRVDIHVWDGV-OH | 34.2% | – | –
H-LGRVDIHVWDGVY-OH | 48.7% | 5.95 µM | –
H-LGRVDIHVWDGVYI-OH | 49.7% | 5.8 µM | –
H-LGRVDIHVWDGVYIR-OH | 51% | 5.75 µM | –
H-LGRVDIHVWDGVYIRG-OH | 52.4% | 5.6 µM | –
H-LGRVDIHVWDGVYIRGR-OH | 55.6% | 5.3 µM | –
H-VDIHVWAGV-OH | 48.5% | 5.45 µM | –
H-VDIHVWDGVVDIHVWDGV-OH | 74.5% | 1.19 µM | Activity (Homo sapiens [9]): Dose-dependent effect; Activity (Oryctolagus cuniculus [10]): Active; Activity (Homo sapiens [3]): Active; Activity (Homo sapiens [11]): Active; Activity [4]: Non-toxic; Activity (Homo sapiens [5]): Active; Activity (Oryctolagus cuniculus [12]): Active; Activity (Oryctolagus cuniculus [13]): inactive; Activity (Homo sapiens [14]): Active; Activity (Homo sapiens [6]): inactive; Activity (Homo sapiens [15]): Active; Activity (Homo sapiens [7]): Active; Activity (Homo sapiens [16]): inactive; Activity (Homo sapiens [17]): Active; Activity (Oryctolagus cuniculus [18]): Active; Activity (Homo sapiens [8]): Active; Activity (Oryctolagus cuniculus [19]): Active
H-VDIHVWEGV-OH | 57.6% | 4.95 µM | –
H-VDIHVWSGV-OH | 52.5% | 5.25 µM | –
